Measurements published in ChEMBL document CHEMBL4257590, “Semisynthesis of Platensimycin Derivatives with Antibiotic Activities in Mice via Suzuki-Miyaura Cross-Coupling Reactions” (J Med Chem, 2018).
In brackets after ≈: the same amount, converted by molar mass.

Legend:
Assay type in all cases: functional
Staphylococcus aureus [1] = experiment: Antibacterial activity against methicillin-sensitive Staphylococcus aureus isolate 2 after 16 hrs by agar dilution method; conditions: isolate 2, 16 h
Summary of the method: (§1)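 Agar dilution in LB agar with compound (from methanol solutions) at final 0.5–64 μg/ml per plate. Strains grown 16 h at 37 °C, 250 rpm in LB broth, adjusted to OD600 0.25±0.05, diluted 10^4-fold; 2 μl spotted per plate, incubated 16 h at 37 °C. MIC = lowest concentration with no visible colonies; at least two independent experiments. Linezolid and PTM as controls.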

Staphylococcus aureus [2] = experiment: Antibacterial activity against methicillin-resistant Staphylococcus aureus isolate 4 after 16 hrs by agar dilution method; conditions: isolate 4, 16 h; summary of the method: as §1
Staphylococcus aureus [3] = experiment: Antibacterial activity against methicillin-sensitive Staphylococcus aureus isolate 1 after 16 hrs by agar dilution method; conditions: isolate 1, 16 h; summary of the method: as §1
Staphylococcus aureus [4] = experiment: Antibacterial activity against methicillin-resistant Staphylococcus aureus isolate 6 after 16 hrs by agar dilution method; conditions: isolate 6, 16 h; summary of the method: as §1
Staphylococcus aureus [5] = experiment: Antibacterial activity against methicillin-resistant Staphylococcus aureus isolate 3 after 16 hrs by agar dilution method; conditions: isolate 3, 16 h; summary of the method: as §1
Staphylococcus aureus [6] = experiment: Antibacterial activity against methicillin-resistant Staphylococcus aureus isolate 5 after 16 hrs by agar dilution method; conditions: isolate 5, 16 h; summary of the method: as §1
Staphylococcus aureus [7] = experiment: Antibacterial activity against Staphylococcus aureus ATCC 29213 after 16 hrs by agar dilution method; conditions: ATCC 29213, 16 h; summary of the method: as §1

Compound	MIC (Staphylococcus aureus [1]) [µg/mL]	MIC (Staphylococcus aureus [2]) [µg/mL]	MIC (Staphylococcus aureus [3]) [µg/mL]	MIC (Staphylococcus aureus [4]) [µg/mL]	MIC (Staphylococcus aureus [5]) [µg/mL]	MIC (Staphylococcus aureus [6]) [µg/mL]	MIC (Staphylococcus aureus [7]) [µg/mL]
Cc1cc(C)cc(C2=C[C@]34C[C@@H]5C[C@H](O[C@@]5(C)C3)[C@H]4[C@](C)(CCC(=O)Nc3c(O)ccc(C(=O)O)c3O)C2=O)c1	4 (≈ 7.33 µM)	4 (≈ 7.33 µM)	4 (≈ 7.33 µM)	4 (≈ 7.33 µM)	4 (≈ 7.33 µM)	4 (≈ 7.33 µM)	4 (≈ 7.33 µM)
CC(=O)NC[C@H]1CN(c2ccc(N3CCOCC3)c(F)c2)C(=O)O1 [LINEZOLID]	1 (≈ 2.96 µM)	1 (≈ 2.96 µM)	1 (≈ 2.96 µM)	1 (≈ 2.96 µM)	1 (≈ 2.96 µM)	1 (≈ 2.96 µM)	1 (≈ 2.96 µM)
C[C@]12C[C@@]34C=C(c5cccc(O)c5)C(=O)[C@@](C)(CCC(=O)Nc5c(O)ccc(C(=O)O)c5O)[C@@H]3[C@H](C[C@H]1C4)O2	32 (≈ 60 µM)	32 (≈ 60 µM)	32 (≈ 60 µM)	32 (≈ 60 µM)	32 (≈ 60 µM)	32 (≈ 60 µM)	32 (≈ 60 µM)
C[C@]12C[C@@]34C=C(c5ccc(Br)cc5)C(=O)[C@@](C)(CCC(=O)Nc5c(O)ccc(C(=O)O)c5O)[C@@H]3[C@H](C[C@H]1C4)O2	4 (≈ 6.71 µM)	4 (≈ 6.71 µM)	2 (≈ 3.35 µM)	2 (≈ 3.35 µM)	4 (≈ 6.71 µM)	2 (≈ 3.35 µM)	2 (≈ 3.35 µM)
C[C@]12C[C@@]34C=C(c5cc6ccccc6c6ccccc56)C(=O)[C@@](C)(CCC(=O)Nc5c(O)ccc(C(=O)O)c5O)[C@@H]3[C@H](C[C@H]1C4)O2	2 (≈ 3.24 µM)	2 (≈ 3.24 µM)	2 (≈ 3.24 µM)	2 (≈ 3.24 µM)	4 (≈ 6.48 µM)	4 (≈ 6.48 µM)	2 (≈ 3.24 µM)
C[C@]12C[C@@]34C=C(c5ccc(C=O)cc5)C(=O)[C@@](C)(CCC(=O)Nc5c(O)ccc(C(=O)O)c5O)[C@@H]3[C@H](C[C@H]1C4)O2	16 (≈ 29.3 µM)	32 (≈ 58.7 µM)	16 (≈ 29.3 µM)	32 (≈ 58.7 µM)	32 (≈ 58.7 µM)	32 (≈ 58.7 µM)	32 (≈ 58.7 µM)
C[C@]12C[C@@]34C=C(c5cccc(-c6ccccc6)c5)C(=O)[C@@](C)(CCC(=O)Nc5c(O)ccc(C(=O)O)c5O)[C@@H]3[C@H](C[C@H]1C4)O2	8 (≈ 13.5 µM)	8 (≈ 13.5 µM)	8 (≈ 13.5 µM)	8 (≈ 13.5 µM)	8 (≈ 13.5 µM)	8 (≈ 13.5 µM)	8 (≈ 13.5 µM)
C[C@]12C[C@@]34C=C(c5ccc6ccccc6c5)C(=O)[C@@](C)(CCC(=O)Nc5c(O)ccc(C(=O)O)c5O)[C@@H]3[C@H](C[C@H]1C4)O2	8 (≈ 14.1 µM)	8 (≈ 14.1 µM)	8 (≈ 14.1 µM)	8 (≈ 14.1 µM)	8 (≈ 14.1 µM)	8 (≈ 14.1 µM)	8 (≈ 14.1 µM)
CCCCCc1ccc(C2=C[C@]34C[C@@H]5C[C@H](O[C@@]5(C)C3)[C@H]4[C@](C)(CCC(=O)Nc3c(O)ccc(C(=O)O)c3O)C2=O)cc1	4 (≈ 6.81 µM)	4 (≈ 6.81 µM)	4 (≈ 6.81 µM)	4 (≈ 6.81 µM)	4 (≈ 6.81 µM)	4 (≈ 6.81 µM)	4 (≈ 6.81 µM)
C[C@]12C[C@@]34C=C(c5cccc(C(F)(F)F)c5)C(=O)[C@@](C)(CCC(=O)Nc5c(O)ccc(C(=O)O)c5O)[C@@H]3[C@H](C[C@H]1C4)O2	8 (≈ 13.7 µM)	8 (≈ 13.7 µM)	4 (≈ 6.83 µM)	8 (≈ 13.7 µM)	8 (≈ 13.7 µM)	8 (≈ 13.7 µM)	4 (≈ 6.83 µM)
Cc1ccc(C2=C[C@]34C[C@@H]5C[C@H](O[C@@]5(C)C3)[C@H]4[C@](C)(CCC(=O)Nc3c(O)ccc(C(=O)O)c3O)C2=O)cc1	8 (≈ 15 µM)	16 (≈ 30.1 µM)	8 (≈ 15 µM)	16 (≈ 30.1 µM)	8 (≈ 15 µM)	16 (≈ 30.1 µM)	8 (≈ 15 µM)
